A selection: hits, their analogues and other compounds. The true share with any hit is near 9.4%.
Lmaj promast: Leishmania major promastigote growth inhibition; Leishmania major promastigotes, resazurin fluorescence viability; inhibition, % at 10 µM; 200,000 tested, 9% active; in the data active means inhibition above about 50%;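 further: promastigotes grown with compound for 44 hours at 28 °C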
Beta cell apopt: beta cell apoptosis inhibition | INS-1E cytokine-induced death, ATP luminescence, 48 h; percent of positive-control rescue, neutral wells zero | protection from apoptosis, % (no concentration beside the values) | 300,000 tested, 0.8% active;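 active means Every replicate reaches about 75%, or at least half do and their mean reaches it too, limit read from the data; inconclusive means At least half of replicates reach the limit but their mean does not; inactive means Under half of replicates reach the limit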;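 further: 0% = cytokine-treated negative control wells and 100% = positive control rescue; higher means more ATP so stronger rescue from cytokine killing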
Mdm2 MdmX PPI: disrupts the human Mdm2-MdmX interaction; O15151+Q00987; SaOS-2 split-luciferase Mdm2/MdmX complementation, luminescence; inhibition, % at 8 µM; 330,000 tested, 3% active; AID 485346;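 active means inhibition of at least 50% at 8 µM in the primary screen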
T cruzi repl: blocks replication of Trypanosoma cruzi | T. cruzi beta-gal in NIH3T3, luminescence, 90 h | inhibition, % (test concentration not listed) | 300,000 tested, 1.4% active | AID 1885;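 active means mean inhibition across valid replicates above about 55%, limit read from the data; inconclusive means mean below that limit but half or more replicates reach it; inactive means mean below it, under half of replicates reach it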;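 further: signal also drops with host cell toxicity which is not excluded here; 0% = plate median of DMSO wells and 100% = zero luminescence signal; higher percent means less beta-gal luminescence so fewer parasites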
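assay system = mouse NIH/3T3 fibroblasts infected with β-gal-expressing T. cruzi Tulahuen C4 | input = 5,000 NIH/3T3 host cells per well | buffer or medium = DMEM plus 2% FBS | timing = 3 h host attachment, then at least 90 h co-culture | measured by = GalScreen luminescence, 60 min | evaluation = luminescence reflecting intracellular parasite burden, expressed as percent inhibition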
SKKanGAS inh: SKKanGAS growth inhibition; S. pyogenes SKKanGAS, kanamycin growth, BacTiter-Glo, 6 h; inhibition, % at 7.5 µM; 300,000 tested, 1.3% active; AID 1662;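 active means mean replicate score, as percent of positive control median, at least 50; inconclusive means mean below 50 but one replicate at or above 50; inactive means mean and every replicate below 50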;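 further: strain carries kanamycin resistance gene driven by streptokinase promoter and grows in 40 µg/ml kanamycin; loss of luminescence reflects streptokinase promoter inhibition or plain growth inhibition; 0% = median of DMSO wells and 100% = positive control at its reference dose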
CSC inhib: cancer stem cell inhibition. cancer stem cell-like cells viability, luminescence. inhibition, % at 7.5 µM. AID 2717. 300,000 tested, 1.1% active; in the data active means inhibition above about 75%; inconclusive means no clear call, values can overlap the other calls; tested in HMLE shEcad cells
* = called active by the depositor; ? = inconclusive; . = no result shown.

SMILES	Lmaj promast	Beta cell apopt	Mdm2 MdmX PPI	T cruzi repl	SKKanGAS inh	CSC inhib
O=C(c1cc2sccc2n1Cc1ccccc1)N1CCCc2ccccc21	63*	1	-2	30	45	25
COC(C(=O)Nc1ccnn1C1CCN(Cc2nccs2)CC1)c1ccccc1 (stereo not given)	.	.	7	-6	51*	-2
C=CCNc1ncnc2c1[nH]c1ccccc12	67*	5	-1	14	-3	-14
CC(C)[C@H](NC(=O)c1cccc(CN(Cc2ccccc2)C(=O)/C=C/c2ccccc2)c1)C(=O)O	.	3	0	-9	4	15
O=C(NC(Cc1ccc2c(c1)OCO2)C(=O)NC(Cc1ccccc1)C(=O)O)c1ccccc1 (stereo not given)	88*	-2	17	-3	-4	-16
C=CCNCCOc1ccc(C(C)(C)c2ccccc2)cc1	98*	3	-6	27	-5	53
O=C(NCCCn1ccnc1)/C(=C\c1cccnc1)NC(=O)c1cccc(Br)c1	-2	3	19	0	-1	-6
CC(C)=CCc1c(O)ccc(C2COc3c(CC=C(C)C)c(O)cc(O)c3C2=O)c1O (stereo not given)	.	-5	9	-11	51*	-5
O=[N+]([O-])c1ccccc1OCCCNCc1ccccc1	98*	6	3	7	7	5
COc1ccc2ccccc2c1CN1CCN(Cc2ccccc2)CC1	56*	-3	33	36	-1	-10
c1csc(C(c2nnnn2C2CCCCC2)N2CCN(c3nc4ccccc4s3)CC2)c1 (stereo not given)	93*	.	.	-20	7	.
OCCC1CN(Cc2nc(-c3ccccc3)cs2)CCN1CCc1ccccc1 (stereo not given)	87*	1	19	33	-3	46
O=C(Nc1nc(-c2ccco2)c(-c2ccco2)s1)C1CCC1	86*	-7	17	0	1	-13
O=C(Cn1ncn2c(cc3ccccc32)c1=O)NCCc1cccs1	.	-1	35	1	5	-12
Clc1ccc(C2C3=C(Nc4ncnn42)c2ccccc2CC3)cc1 (stereo not given)	3	-7	12	4	70*	-3
COc1ccc(-c2c[n+]3c(n2-c2c(C)n(C)n(-c4ccccc4)c2=O)CCCCC3)cc1	-8	-4	-1	-28	-3	-9
Cc1cccc(OCC(=O)NC2CCCc3ccccc32)c1C (stereo not given)	61*	-10	-8	19	14	12
CCNc1nc(CSc2ccccc2)nc2sc(C)c(C)c12	39	9	-14	19	-3	43
COc1ccc2[nH]c(=O)c(CN(Cc3ccco3)C(c3nnnn3Cc3ccccc3)C(C)C)cc2c1 (stereo not given)	47	-1	11	76*	18	21
COc1ccc(N2CCN(C(=O)CN3C(=O)NC4(CCCCC4C)C3=O)CC2)cc1 (stereo not given)	.	-4	22	.	.	.
CN1CCN(C(=O)C2=C[C@H](c3csc4ccccc34)C[C@H](OCCCCO)O2)CC1	4	2	-2	10	-3	14
O=C(COc1ncnc2c(Cl)cc(Cl)cc12)Nc1cc([N+](=O)[O-])ccc1Cl	52*	2	9	22	5	8
Cc1nnc(SCc2nnc(-c3cccs3)o2)s1	-8	-2	15	-2	-1	-5
NC(=S)N/N=C/c1ccc(-n2nncc2-c2ccc(Cl)cc2)cc1	.	.	41	57*	-1	-7
CCOC(=O)c1nc2sc(C)c(C)c2c(=O)[nH]1	-6	4	10	-7	9	-4
SMILES	Lmaj promast	Beta cell apopt	Mdm2 MdmX PPI	T cruzi repl	SKKanGAS inh	CSC inhib
CC(=O)c1cccc(NC(=O)c2cc(-c3ccc(C)cc3)on2)c1	62*	-3	-9	2	-6	-6
C[C@@H](C(=O)Nc1ccc2c(c1)OCO2)n1c(=O)[nH]c2ccccc2c1=O	.	2	-24	-22	2	19
O=C(Oc1cccc([N+](=O)[O-])c1)C1CCN(C(=O)c2ccc(F)cc2)CC1	.	3	-14	-3	-4	-3
Cc1ccc(S(=O)(=O)CNC(=S)c2ccc3ccccc3c2)cc1	-21	-9	-10	-23	62*	0
CC1CCC(C(C)C)C(OCC(O)CN2CCN(Cc3ccccc3)CC2)C1 (stereo not given)	93*	8	29	32	-5	35
O=C(C1CCOCC1)N1CCC(CO)(CCc2ccccc2)CC1	-8	-3	-3	-2	0	12
CCC1Oc2ccccc2N(CC(=O)NCCN2CCc3ccccc3C2)C1=O (stereo not given)	4	-7	-3	-6	3	-12
CC(OC(=O)CCN=C1NS(=O)(=O)c2ccccc21)C(=O)Nc1ccc(N(C)C)cc1 (stereo not given)	.	2	12	-11	1	-12
COc1ccc(CN2CCC(N3CCC(C(=O)N4CCOCC4)CC3)CC2)c(F)c1	78*	-5	22	6	0	1
O=C(CSc1ncnc2nc[nH]c12)Nc1nnc(SCc2ccc(Cl)c(Cl)c2)s1	-3	-7	16	-27	44	93*
CC(C)OC(=O)C(=O)NNc1ccccc1	42	-3	2	58*	-8	99*
O=C(COC(=O)CCS(=O)(=O)c1ccc(Cl)cc1)NCCc1ccccc1	-6	-4	-21	-25	2	.
Cc1ccc(NCc2ccccc2OCc2ccccc2F)cc1	6	8	12	15	38	33
O=C(OCn1ncc(Br)c(Br)c1=O)c1c(F)cccc1F	100*	112*	.	39	11	-3
CCOc1cc(CNc2ccc3cn[nH]c3c2)ccc1OC	79*	4	10	12	3	-4
CCCCn1c(N)c(N(CCOC)C(=O)COC(=O)CCOc2ccc(C)cc2)c(=O)[nH]c1=O	.	-4	24	.	.	-17
COc1cc(O)c(C(C)=O)c(CC(=O)O)c1	.	-2	3	-6	-1	-7
O=C1c2cccc3cccc(c23)C(=O)N1CCCN1CCN(c2ccc(F)cc2)CC1	34	0	34	47	5	13
Cc1ccc(NC(=O)C2CCCN(S(=O)(=O)c3ccc(-n4cnnn4)cc3)C2)cc1 (stereo not given)	.	-6	11	-1	-6	.
Cc1ccc(Sc2ncnc3onc(C)c23)c(C)c1	13	.	.	.	.	.
CCc1cc2c(SCC(=O)NC3CC3)ncnc2s1	.	-2	11	.	.	-7
CSc1ccc(C2c3[nH]c4ccccc4c3CCN2C(=O)c2cc(C)n(C)n2)cc1 (stereo not given)	43	3	-93	53	20	-8
